Laboratory results reported in ChEMBL document CHEMBL1122854, “Novel bis[1,6-dihydro-6,6-dimethyl-1,3,5-triazine-2,4-diamines] as antitrypanosomal agents” (1985).

What was measured:
Assay type in all cases: functional
Mus musculus [1] = assay: Antitrypanosomal activity was evaluated against Trypanosoma rhodesiense infections in mice, at dose 53 mg/kg, administered orally; conditions: route oral
Mus musculus [2] = assay: Antitrypanosomal activity was evaluated against Trypanosoma rhodesiense infections in mice, at dose 424 mg/kg, administered subcutaneously;Cures; conditions: route subcutaneous
Method in brief: (§1)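 IUR/HA Swiss mice (six weeks old, 30-32 g) infected i.p. with Wellcome CT strain T. rhodesiense. A single subcutaneous dose in peanut oil was given about 2 h after inoculation, with five mice per dose level. Positive control was stilbamidine or 2-hydroxystilbamidine isethionate at 40 mg/kg. Deaths before day 4 were scored toxic, and 30-day survivors cured.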

Mus musculus [3] = assay: Antitrypanosomal activity was evaluated against Trypanosoma rhodesiense infections in mice, at dose 6.6 mg/kg, administered subcutaneously;Cures; conditions: route subcutaneous; method in brief: as §1
Mus musculus [4] = assay: Antitrypanosomal activity was evaluated against Trypanosoma rhodesiense infections in mice, at dose 13 mg/kg, administered subcutaneously;Toxic; conditions: route subcutaneous; method in brief: as §1
Mus musculus [5] = assay: Antitrypanosomal activity was evaluated against Trypanosoma rhodesiense infections in mice, at dose 3.3 mg/kg, administered subcutaneously; conditions: route subcutaneous
Method in brief: (§2)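 Six-week-old IUR/HA Swiss mice (30-32 g), 5 per dose, infected ip with 0.5 mL of a 1:50 000 dilution of heparinized heart blood from donor mice infected 3 days before (Wellcome CT strain). Single sc dose in peanut oil about 2 h post-inoculation. Deaths before day 4 counted toxic. ΔMST versus untreated controls; survivors at 30 days counted cured.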

Mus musculus [6] = assay: Antitrypanosomal activity was evaluated against Trypanosoma rhodesiense infections in mice, at dose 212 mg/kg, administered orally; conditions: route oral
Mus musculus [7] = assay: (§3) Antitrypanosomal activity was evaluated against Trypanosoma rhodesiense infections in mice, at dose 424 mg/kg, administered orally; conditions: route oral
Mus musculus [8] = assay: Antitrypanosomal activity was evaluated against Trypanosoma rhodesiense infections in mice, at dose 26 mg/kg, administered orally; conditions: route oral
Mus musculus [9] = assay: Antitrypanosomal activity was evaluated against Trypanosoma rhodesiense infections in mice, at dose 6.6 mg/kg, administered subcutaneously;Toxic; conditions: route subcutaneous; method in brief: as §1
Mus musculus [10] = assay: Antitrypanosomal activity was evaluated against Trypanosoma rhodesiense infections in mice, at dose 26 mg/kg, administered orally;Toxic; conditions: in the assay text read “administered subcutaneously” for “administered orally”
Mus musculus [11] = assay: (§4) Antitrypanosomal activity was evaluated against Trypanosoma rhodesiense infections in mice, at dose 6.6 mg/kg, administered subcutaneously; conditions: route subcutaneous; method in brief: as §2
Mus musculus [12] = assay: Antitrypanosomal activity was evaluated against Trypanosoma rhodesiense infections in mice, at dose 106 mg/kg, administered orally; conditions: route oral
Mus musculus [13] = assay: as §3; conditions: route oral; remark: listed apart in the source
Method in brief: (§5)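 Oral dosing of IUR/HA Swiss mice (six weeks old, 30-32 g) infected i.p. with Wellcome CT strain T. rhodesiense, with five mice per dose level. Survival was followed for 30 days. Deaths before day 4 were counted as toxic and 30-day survivors as cured. ΔMST is the difference in mean survival time between treated and control mice.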

Mus musculus [14] = assay: Antitrypanosomal activity was evaluated against Trypanosoma rhodesiense infections in mice, at dose 106 mg/kg, administered orally;Toxic; method in brief: as §5
[15] = test system: Trypanosoma brucei rhodesiense; assay: Antitrypanosomal activity against Trypanosoma rhodesiense infections in mice, 424 mg/kg administered subcutaneously; conditions: route subcutaneous; method in brief: as §1
[16] = test system: Trypanosoma brucei rhodesiense; assay: Anti-trypanosomal activity against Trypanosoma rhodesiense infections in mice, 26 mg/kg administered subcutaneously; conditions: route subcutaneous; method in brief: as §2
[17] = test system: Trypanosoma brucei rhodesiense; assay: Antitrypanosomal activity was evaluated against Trypanosoma rhodesiense infections in mice, at dose 106 mg/kg, administered subcutaneously; conditions: route subcutaneous; method in brief: as §1
[18] = test system: Trypanosoma brucei rhodesiense; assay: Antitrypanosomal activity against Trypanosoma rhodesiense infections in mice, 3.3 mg/kg administered subcutaneously; conditions: route subcutaneous; method in brief: as §2
Mus musculus [19] = assay: (§6) Antitrypanosomal activity was evaluated against Trypanosoma rhodesiense infections in mice, at dose 26 mg/kg, administered subcutaneously; conditions: route subcutaneous; method in brief: as §1
[20] = test system: Trypanosoma brucei rhodesiense; assay: Antitrypanosomal activity against Trypanosoma rhodesiense infections in mice, 6.6 mg/kg administered subcutaneously; conditions: route subcutaneous; method in brief: as §2
[21] = test system: Trypanosoma brucei rhodesiense; assay: Antitrypanosomal activity was evaluated against Trypanosoma rhodesiense infections in mice, at dose 1.6 mg/kg, administered subcutaneously; conditions: route subcutaneous; method in brief: as §2
Mus musculus [22] = assay: Antitrypanosomal activity was evaluated against Trypanosoma rhodesiense infections in mice, at dose 3.3 mg/kg, administered subcutaneously;Toxic; conditions: route subcutaneous; method in brief: as §1
Mus musculus [23] = assay: as §4; conditions: route subcutaneous; method in brief: as §1; remark: listed apart in the source
Mus musculus [24] = assay: Antitrypanosomal activity was evaluated against Trypanosoma rhodesiense infections in mice, at dose 13 mg/kg, administered subcutaneously; conditions: route subcutaneous; method in brief: as §1
[25] = test system: Trypanosoma brucei rhodesiense; assay: as §6; conditions: route subcutaneous; method in brief: as §1
Mus musculus [26] = assay: Antitrypanosomal activity was evaluated against Trypanosoma rhodesiense infections in mice, at dose 13 mg/kg, administered subcutaneously;Cures; conditions: route subcutaneous; method in brief: as §1
Mus musculus [27] = assay: Antitrypanosomal activity was evaluated against Trypanosoma rhodesiense infections in mice, at dose 53 mg/kg, administered subcutaneously;Cures; conditions: route subcutaneous; method in brief: as §1
[28] = test system: Trypanosoma brucei rhodesiense; assay: Antitrypanosomal activity was evaluated against Trypanosoma rhodesiense infections in mice, at dose 106 mg/kg, administered subcutaneously;Toxic; conditions: route subcutaneous; method in brief: as §1
Mus musculus [29] = assay: Antitrypanosomal activity was evaluated against Trypanosoma rhodesiense infections in mice, at dose 53 mg/kg, administered subcutaneously;Toxic; conditions: route subcutaneous; method in brief: as §1
[30] = test system: Trypanosoma brucei rhodesiense; assay: (§7) Antitrypanosomal activity was evaluated against Trypanosoma rhodesiense infections in mice, at dose 212 mg/kg, administered subcutaneously; conditions: route subcutaneous; method in brief: as §2
Mus musculus [31] = assay: Antitrypanosomal activity was evaluated against Trypanosoma rhodesiense infections in mice, at dose 212 mg/kg, administered subcutaneously;Toxic; conditions: route subcutaneous; method in brief: as §1
Mus musculus [32] = assay: Antitrypanosomal activity was evaluated against Trypanosoma rhodesiense infections in mice, at dose 3.3 mg/kg, administered subcutaneously;Cures; conditions: route subcutaneous; method in brief: as §1
Mus musculus [33] = assay: (§8) Antitrypanosomal activity was evaluated against Trypanosoma rhodesiense infections in mice, at dose 26 mg/kg, administered subcutaneously;Cures; conditions: route subcutaneous; method in brief: as §2
[34] = test system: Trypanosoma brucei rhodesiense; assay: Antitrypanosomal activity against Trypanosoma rhodesiense infections in mice, 106 mg/kg administered subcutaneously; conditions: route subcutaneous; method in brief: as §2
Mus musculus [35] = assay: Antitrypanosomal activity was evaluated against Trypanosoma rhodesiense infections in mice, at dose 106 mg/kg, administered subcutaneously;Cures; conditions: route subcutaneous; method in brief: as §1
Mus musculus [36] = assay: Antitrypanosomal activity was evaluated against Trypanosoma rhodesiense infections in mice, at dose 1.6mg/kg, administered subcutaneously;Cures; method in brief: as §1
Mus musculus [37] = assay: as §8; conditions: route subcutaneous; method in brief: as §1; remark: listed apart in the source
[38] = test system: Trypanosoma brucei rhodesiense; assay: Antitrypanosomal activity was evaluated against Trypanosoma rhodesiense infections in mice, at dose 424 mg/kg, administered subcutaneously; conditions: route subcutaneous; method in brief: as §2
Mus musculus [39] = assay: as §7; conditions: route subcutaneous; method in brief: as §2
[40] = test system: Trypanosoma brucei rhodesiense; assay: Antitrypanosomal activity was evaluated against Trypanosoma rhodesiense infections in mice, at dose 53 mg/kg, administered subcutaneously; conditions: route subcutaneous; method in brief: as §2
Mus musculus [41] = assay: Antitrypanosomal activity was evaluated against Trypanosoma rhodesiense infections in mice, at dose 212 mg/kg, administered subcutaneously;Cures; conditions: route subcutaneous; method in brief: as §1
Mus musculus [42] = assay: Antitrypanosomal activity was evaluated against Trypanosoma rhodesiense infections in mice, at dose 106 mg/kg, administered subcutaneously; Cures; conditions: route subcutaneous; method in brief: as §1
Mus musculus [43] = assay: Antitrypanosomal activity was evaluated against Trypanosoma rhodesiense infections in mice, at dose 424 mg/kg, administered subcutaneously;Toxic; conditions: route subcutaneous; method in brief: as §1
Mus musculus [44] = assay: Antitrypanosomal activity was evaluated against Trypanosoma rhodesiense infections in mice, at dose 53 mg/kg, administered subcutaneously; Cures; conditions: route subcutaneous; method in brief: as §1
Mus musculus [45] = assay: Antitrypanosomal activity was evaluated against Trypanosoma rhodesiense infections in mice, at dose 1.6 mg/kg, administered subcutaneously;Cures; conditions: route subcutaneous; method in brief: as §1

## CC1(C)N=C(N)N=C(N)N1c1ccc(CCc2cccc(N3C(N)=NC(N)=NC3(C)C)c2)cc1.Cl.Cl
Mus musculus [1]
  Delta MST: 0.2 days
Mus musculus [2]
  Cures: 1
Mus musculus [3]
  Cures: 1
Mus musculus [4]
  Toxic: 1
Mus musculus [5]
  Delta MST: 1 days
Mus musculus [6]
  Delta MST: 1.8 days
Mus musculus [7]
  Delta MST: 3.7 days
Mus musculus [8]
  Delta MST: 0 days
Mus musculus [9]
  Toxic: 1
Mus musculus [10]
  Toxic: 5
Mus musculus [11]
  Delta MST: 1.7 days
Mus musculus [12]
  Delta MST: 0.4 days

## CC1(C)N=C(N)N=C(N)N1c1ccc(Oc2ccc(Oc3ccc(N4C(N)=NC(N)=NC4(C)C)cc3)cc2)cc1.Cl.Cl
Mus musculus [13]
  Toxic: 5
Mus musculus [8]
  Delta MST: 0.5 days
Mus musculus [14]
  Toxic: 4
Mus musculus [12]
  Delta MST: 1.9 days

## Cc1ccc(N2C(N)=NC(N)=NC2(C)C)cc1N1C(N)=NC(N)=NC1(C)C.Cl.Cl
[15]
  Toxic: 5
[16]
  Delta MST: -0.1 days
[17]
  Toxic: 5
[18]
  Delta MST: 0.2 days
Mus musculus [19]
  Toxic: 2
[20]
  Delta MST: 0 days
[21]
  Delta MST: 0.2 days

## CC1(C)N=C(N)N=C(N)N1c1ccc(OCCCOc2ccc(N3C(N)=NC(N)=NC3(C)C)cc2)cc1.Cl.Cl
[15]
  Toxic: 5
Mus musculus [22]
  Toxic: 1
Mus musculus [23]
  Toxic: 5
Mus musculus [24]
  Toxic: 5
[17]
  Toxic: 5
[18]
  Delta MST: 0 days
[25]
  Toxic: 5
[21]
  Delta MST: 0 days

## CC1(C)N=C(N)N=C(N)N1c1ccc2c(c1)Cc1cc(N3C(N)=NC(N)=NC3(C)C)ccc1-2.Cl.Cl
Mus musculus [26]
  Cures: 3
Mus musculus [27]
  Cures: 4
[28]
  Toxic: 3
Mus musculus [29]
  Toxic: 1
Mus musculus [3]
  Cures: 2
[15]
  Toxic: 5
[16]
  Delta MST: 4.5 days
[30]
  Delta MST: 26 days
Mus musculus [31]
  Toxic: 4
Mus musculus [32]
  Cures: 1
[18]
  Delta MST: 4 days
Mus musculus [33]
  Delta MST: 3 days
[20]
  Delta MST: 4.3 days
[34]
  Delta MST: 2 days
[21]
  Delta MST: 3 days
Mus musculus [35]
  Cures: 1
Mus musculus [36]
  Cures: 1

## CC1(C)N=C(N)N=C(N)N1c1ccc(CCc2ccc(N3C(N)=NC(N)=NC3(C)C)cc2)cc1.Cl.Cl
Mus musculus [37]
  Cures: 4
Mus musculus [26]
  Cures: 4
Mus musculus [27]
  Cures: 4
[16]
  Delta MST: 7.7 days
[38]
  Delta MST: 0.2 days
Mus musculus [39]
  Delta MST: 3.8 days
[18]
  Delta MST: 3.2 days
[40]
  Delta MST: 7.8 days
Mus musculus [41]
  Cures: 3
Mus musculus [42]
  Cures: 5
Mus musculus [43]
  Toxic: 3
Mus musculus [11]
  Delta MST: 3.4 days

## CC1(C)N=C(N)N=C(N)N1c1ccc(/C=C/c2ccc(N3C(N)=NC(N)=NC3(C)C)cc2)cc1.Cl.Cl
Mus musculus [37]
  Cures: 3
Mus musculus [26]
  Cures: 5
Mus musculus [3]
  Cures: 3
Mus musculus [44]
  Cures: 5
Mus musculus [45]
  Cures: 1
Mus musculus [41]
  Cures: 4
Mus musculus [35]
  Cures: 3
